Neddyl block: blocks human cullin neddylation; TR-FRET cullin neddylation, biochemical; inhibition, % at 25 µM; P61081+Q13564; hit rate 0.58% among 360,000; AID 651699; in the data active = inhibition above about 36%
ARFGAP1 inhibitor: rat ARFGAP1 inhibition; Arfgap1-stimulated ARF1 GTP hydrolysis, GDP FP detection; inhibition, % at 16.5 µM; hit rate 0.26% among 360,000;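 active = inhibition above a per-plate limit, mean inhibition of low control wells plus 3 SD, cut at about 25% in these data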;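 note: 0% = DMSO wells with enzyme and 100% = wells lacking Arfgap1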
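System: truncated rat Arfgap1 GAP domain / Benchmarks: high control wells lacking Arfgap1, low control full reaction with DMSO / Times: compound-enzyme preincubation 20 min, reaction 120 min, detection 60 min, 25 °C / Repeats: one replicate per compound / Also added: human ARF1(Δ1-17)-GTP substrate / Measured by: Tracer-displacement fluorescence polarization with EDTA stop, 620/688 nm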
ASAP1 GAP inh: ASAP1 ArfGAP inhibition. Q9ULH1. hit rate 0.19% among 360,000. ASAP1-stimulated ARF1 GTP hydrolysis, GDP FP detection. inhibition, % at 16.5 µM; in the data active = inhibition above about 25%;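 note: 0% = vehicle with enzyme and substrate and 100% = no enzyme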
Target sequence (Q9ULH1 325-724 limits assumed): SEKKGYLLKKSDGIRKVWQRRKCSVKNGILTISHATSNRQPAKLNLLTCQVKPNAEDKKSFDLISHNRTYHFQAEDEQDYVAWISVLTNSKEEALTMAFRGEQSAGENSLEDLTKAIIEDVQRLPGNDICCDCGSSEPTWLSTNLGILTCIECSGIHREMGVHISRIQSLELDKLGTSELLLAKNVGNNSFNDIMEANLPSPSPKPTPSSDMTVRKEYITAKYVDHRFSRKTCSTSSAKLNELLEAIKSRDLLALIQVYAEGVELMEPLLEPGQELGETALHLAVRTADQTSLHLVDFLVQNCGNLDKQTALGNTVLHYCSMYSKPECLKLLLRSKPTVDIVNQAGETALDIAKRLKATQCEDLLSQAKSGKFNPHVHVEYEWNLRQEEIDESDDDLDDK
H9c2 protect: protects H9c2 cardiomyocytes from peroxide injury. protection from H2O2 cell death, % at 20 µM. H2O2 injury protection, ATPLite, 2 h. hit rate 0.63% among 360,000;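 active = compounds giving at least 50% protection of heart cells from peroxide-induced death in the single-dose screen, raw or plate-pattern-corrected value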;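 note: 0% = DMSO wells with peroxide and 100% = DMSO wells without peroxide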
* hit, by the source's call; · = no result given. Hits are enriched below; roughly 1.6% of the tested compounds scored in any of these assays.

SMILES | Neddyl block | ARFGAP1 inhibitor | ASAP1 GAP inh | H9c2 protect
Cc1cc2nc(-c3ccccc3Br)n(/C=C(\c3ccccc3)n3c(=O)[nH]c4ccccc43)c2cc1C | 34 | 0 | -8 | 0
COc1ccc(OC)c(/C=C/C(=O)NC2=NCCS2)c1 | 42* | 19 | -2 | 8
CCOC(=O)[C@H]1[C@H]2COc3ccc(C)cc3[C@@H]2N2C(=O)c3cc(OC)c(OC)cc3NC(=O)[C@@]12C | -17 | 7 | 12 | 3
COc1cccc(CNC(=O)[C@H]2CCCN2C(=O)[C@H]2CCCN2C(=O)c2cccc(F)c2)c1 | · | -6 | -10 | ·
CC(=O)Nc1cccc(/C(C)=N/NS(=O)(=O)c2ccc(C)cc2)c1 | 7 | 15 | 2 | -2
COc1ccc(S(=O)(=O)Nc2c(C(=O)O)[nH]c3ccc(OC)cc23)cc1 | · | -11 | -9 | 4
Cc1ccc(-c2n[nH]c(=O)c3ccccc23)cc1S(N)(=O)=O | 7 | 3 | -3 | 57*
CCn1c(C)cc(C(=O)COC(=O)CNC(=O)c2ccco2)c1C | -4 | 0 | -3 | 11
Nc1ccccc1C(=O)NN=Cc1cccc([N+](=O)[O-])c1 | -18 | -6 | 5 | -15
CCc1ccc2oc(-c3ccc(OC)cc3)cc(=Nc3c(C)n(C)n(-c4ccccc4)c3=O)c2c1 | 45* | -3 | 8 | -19
CCOC(=O)c1c(C)[nH]c(O)c1C=Nc1ccc(Cl)cc1 | 7 | 11 | -8 | 52*
Oc1ccc(C[C@H]2CN([C@@H](Cc3cccc(O)c3)CN3CCC[C@@H]3CN3C(=S)NC[C@@H]3Cc3ccccc3)C(=S)N2CC2CCCCC2)cc1 | 1 | 2 | 4 | -9
O=C(Nc1nnc(-c2ccc3c(c2)CCCC3)o1)c1ccccc1 | 18 | -14 | -1 | 52*
Cc1nnn(-c2nonc2N)c1C(=O)N/N=C/c1ccccc1O | 15 | 19 | -7 | 54*
Nc1ccc2c(=O)[nH][nH]c(=O)c2c1 | 17 | 1 | 2 | 6
Cc1ccc(N=Cc2cc(Cl)cc(Cl)c2O)nc1 | 29 | -15 | -6 | 65*
C=CC#CC[N+]1(CC#Cc2ccccc2)CCOCC1 | 26 | 97* | 87* | -5
COC(=O)c1[nH]c2cc(OC)c(OC)cc2c1/C=N/Nc1ccccc1 | 36 | -9 | -2 | 75*
NC(=O)c1nsc(C(=O)N(c2ccccc2)C(C(=O)NC2CCCC2)c2ccc3ncccc3c2)c1N (stereo not drawn) | · | 5 | -10 | 62*
Cn1cc(-c2cccc(C(F)(F)F)c2)cc(C#N)c1=O | 36 | -1 | -9 | 3
CCOc1ccc(C(C(=O)NC2CCCC2)N(C(=O)c2snc(C(N)=O)c2N)c2cccc(O)c2)cc1 (stereo not drawn) | · | -3 | 7 | 81*
Cc1ccc(C(=O)Nc2cccc(C(F)(F)F)c2)cc1NC(=O)c1c[nH]c2cc(C(F)(F)F)ccc2c1=O | -104 | 0 | -4 | -8
COCc1cc(N2CCN(C(=O)OC(C)(C)C)C[C@H]2C)ccc1N1C[C@@H](C)O[C@@H](C)C1 | · | -5 | -4 | ·
Cc1ccc(SCc2cc(=O)[nH]c(Nc3nc(C)c4ccc(C)cc4n3)n2)cc1 | -6 | 10 | -7 | 2
COc1ccccc1NS(=O)(=O)c1cccc(C(=O)N/N=C/c2cn(-c3ccccc3)nc2-c2ccccc2)c1 | 38* | 3 | -2 | 36
SMILES | Neddyl block | ARFGAP1 inhibitor | ASAP1 GAP inh | H9c2 protect
Oc1c(Br)cc(Br)cc1/C=N/c1nccs1 | 0 | -24 | -4 | 57*
CCC(Oc1ccccc1)C(=O)Nc1ccccc1C(=O)N1CCCCC1 (stereo not drawn) | 1 | -6 | 7 | 50*
O=C(OCc1ccccc1)N1CCC2CC1c1ccc(/C=C/CCCCl)cc12 (stereo not drawn) | -4 | -6 | -3 | -3
COc1cc2c3nnc(-c4ccc(F)cc4)c-3cn(Cc3cccc(F)c3)c2cc1OC | -2 | · | · | -13
COc1ccc(-c2nc(C#N)c(NCc3cccnc3)o2)cc1OC | 42* | -2 | 0 | -2
CCCCOc1ccc(C2NC(=O)NC(C)=C2C(C)=O)cc1OCC (stereo not drawn) | 6 | -6 | 0 | -2
CCOC(=O)C1=C(COC(=O)/C=C/c2ccc(OC)cc2)NC(=O)NC1C (stereo not drawn) | -8 | 2 | 5 | 19
CN1CCc2cc(O)c(O)cc2C(c2ccccc2)C1 (stereo not drawn) | 8 | 2 | -17 | 54*
Oc1c(Br)cc(Cl)cc1C=Nc1ccc(N2CCOCC2)cc1 | 17 | 1 | 11 | 48
COc1c2c(cc3c1c(=O)c1ccccc1n3C)OCO2 | · | 2 | -5 | ·
O=C(O)c1cnn2c(-c3ccccc3)ccnc12 | 21 | -6 | 16 | 7
CNS(=O)(=O)c1cc2c3c(cccc3c1)C(=O)NC2=O | -51 | 4 | -12 | 58*
O=C(NCc1ccc2c(c1)OCO2)c1n[nH]c(=O)c2ccccc12 | 6 | 3 | -10 | 68*
